In brackets after ≈: the same amount, converted by molar mass.
Tests used:
Haemophilus influenzae = experiment: In vitro antimicrobial activity against Haemophilus influenzae.; assay type: functional
Enterococcus faecium = experiment: In vitro antimicrobial activity against Streptococcus faecium X66; assay type: functional, streptococcus fae-cium
Streptococcus pneumoniae [1] = experiment: In vivo effective dose against experimental infections in mice Streptococcus pneumoniae park when administered sc; assay type: functional
Streptococcus pyogenes [2] = experiment: In vivo effective dose against experimental infections in rodent caused by Streptococcus pyogenes C203 when administered orally; assay type: functional; settings: po
Streptococcus pneumoniae [3] = experiment: In vivo effective dose against experimental infections in mice Streptococcus pneumoniae park when administered orally; assay type: functional; settings: po
[4] = tested on: Staphylococcus epidermidis; experiment: In vitro antimicrobial activity against Staphylococcus epidermidis EPI1; assay type: functional
Streptococcus pyogenes [5] = experiment: In vivo effective dose against experimental infections in rodent caused by Streptococcus pyogenes C203 when administered sc; assay type: functional
Streptococcus pneumoniae [6] = experiment: In vitro antimicrobial activity against Streptococcus pneumoniae; assay type: functional
Staphylococcus aureus = experiment: In vitro antimicrobial activity against Staphylococcus aureus X1; assay type: functional
Streptococcus pyogenes [7] = experiment: In vitro antimicrobial activity against Streptococcus pyogenes C203; assay type: functional
[8] = tested on: Peptoniphilus asaccharolyticus; experiment: In vitro antimicrobial activity against anaerobic bacteria peptococcus asaccharolyticus 1302; assay type: functional
[9] = tested on: Bacteroides thetaiotaomicron; experiment: In vitro antimicrobial activity against anaerobic bacteria bacteroides thetaiotaomicron 1438; assay type: functional
Mus musculus [10] = experiment: Peripheral plasma levels in mice after oral administration of 100 mg/kg dose for 0.25 hr; assay type: functional, organism-based; set-up: dose 100 mg/kg
Method in brief: (§1)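 Mice were given the compound orally and sampled for peripheral plasma at each time point. Plasma was assayed microbiologically against Micrococcus luteus seeded in Antibiotic Medium 1. Inhibition zone sizes were read, and concentrations were calculated from each compound's own standard curve. Each value is the mean of five mice per time point.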

[11] = tested on: Fusobacterium necrophorum; experiment: In vitro antimicrobial activity against anaerobic bacteria usobacterium necrophorum 6054A; assay type: functional
Eikenella corrodens = experiment: In vitro antimicrobial activity against anaerobic bacteria bacteroides corrodens 1874; assay type: functional
Collinsella aerofaciens = experiment: In vitro antimicrobial activity against anaerobic bacteria eubacterium aerofaciens 1235; assay type: functional
Chlamydia trachomatis = experiment: In vitro antimicrobial activity against chlamydia trachomatis.; assay type: functional
Clostridioides difficile = experiment: In vitro antimicrobial activity against anaerobic bacteria Clostridium difficile 2994; assay type: functional
[12] = tested on: Peptostreptococcus anaerobius; experiment: In vitro antimicrobial activity against anaerobic bacteria eubacterium peptostreptococcus anaerobius 1428,; assay type: functional
[13] = tested on: Prevotella melaninogenica; experiment: In vitro antimicrobial activity against anaerobic bacteria bacteroides melaninogenicus 1856,; assay type: functional
Mus musculus [14] = experiment: Peripheral plasma levels in mice after oral administration of 50 mg/kg dose for 1 hr; assay type: functional, organism-based; set-up: dose 50 mg/kg; method in brief: as §1
Cutibacterium acnes = experiment: In vitro antimicrobial activity against anaerobic bacteria propionibacterium acnes 79; assay type: functional
Anaerococcus prevotii = experiment: In vitro antimicrobial activity against anaerobic bacteria peptococcus prevoti 1281; assay type: functional
Phocaeicola vulgatus = experiment: In vitro antimicrobial activity against anaerobic bacteria bacteroides vulgatus 1211; assay type: functional
Mus musculus [15] = experiment: Peripheral plasma levels in mice after oral administration of 50 mg/kg dose for 2 hr; assay type: functional, organism-based; set-up: dose 50 mg/kg; method in brief: as §1
Mus musculus [16] = experiment: Peripheral plasma levels in mice after oral administration of 100 mg/kg dose for 1 hr; assay type: functional, organism-based; set-up: dose 100 mg/kg; method in brief: as §1
Clostridium perfringens = experiment: In vitro antimicrobial activity against anaerobic bacteria clostridium perfringens 81,; assay type: functional
Mus musculus [17] = experiment: Peripheral plasma levels in mice after oral administration of 100 mg/kg dose for 2 hr; assay type: functional, organism-based; set-up: dose 100 mg/kg; method in brief: as §1
[18] = tested on: Prevotella melaninogenica; experiment: In vitro antimicrobial activity against anaerobic bacteria bacteroides melaninogenicus 2736; assay type: functional
Bacteroides fragilis [19] = experiment: In vitro antimicrobial activity against anaerobic bacteria bacteroides fragilis 1877; assay type: functional
[20] = In vitro antimicrobial activity against anaerobic bacteria peptostreptococcus intermedius 1264; assay type: functional
Fusobacterium = experiment: In vitro antimicrobial activity against anaerobic bacteria fusobacterium symbiosum 1470; assay type: functional
Clostridium septicum = experiment: In vitro antimicrobial activity against anaerobic bacteria clostridium septicum 1128; assay type: functional
Mus musculus [21] = experiment: Peripheral plasma levels in mice after oral administration of 100 mg/kg dose for 4 hr; assay type: functional, organism-based; set-up: dose 100 mg/kg; method in brief: as §1
Mus musculus [22] = experiment: Peripheral plasma levels in mice after oral administration of 50 mg/kg dose for 0.25 hr; assay type: functional, organism-based; set-up: dose 50 mg/kg; method in brief: as §1
Mus musculus [23] = experiment: Peripheral plasma levels in mice after oral administration of 100 mg/kg dose for 0.5 hr; assay type: functional, organism-based; set-up: dose 100 mg/kg; method in brief: as §1
Mus musculus [24] = experiment: Peripheral plasma levels in mice after oral administration of 50 mg/kg dose for 0.5 hr; assay type: functional, organism-based; set-up: dose 50 mg/kg; method in brief: as §1
Bacteroides fragilis [25] = experiment: In vitro antimicrobial activity against anaerobic bacteria bacteroides fragilis 111; assay type: functional
Bacteroides fragilis [26] = experiment: In vitro antimicrobial activity against anaerobic bacteria bacteroides fragilis 1936B,; assay type: functional
Rattus norvegicus [27] = experiment: Peripheral plasma levels in rats after oral administration of 100 mg/kg dose for 4 hr; assay type: functional, organism-based; set-up: dose 100 mg/kg
Method in brief: (§2)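 Rats received 100 mg/kg orally and were sampled for peripheral plasma. Concentrations were measured by Micrococcus luteus agar-diffusion microbiological assay in Antibiotic Medium 1, with zone sizes converted using the standard curve for the appropriate compound. Each value is the average of three rats per time point.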

Rattus norvegicus [28] = experiment: Peripheral plasma levels in rats after oral administration of 100 mg/kg dose for 0.5 hr; assay type: functional, organism-based; set-up: dose 100 mg/kg; method in brief: as §2
Rattus norvegicus [29] = experiment: Peripheral plasma levels in rats after oral administration of 100 mg/kg dose for 1 hr; assay type: functional, organism-based; set-up: dose 100 mg/kg; method in brief: as §2
Rattus norvegicus [30] = experiment: Peripheral plasma levels in rats after oral administration of 100 mg/kg dose for 0.25 hr; assay type: functional, organism-based; set-up: dose 100 mg/kg; method in brief: as §2
Rattus norvegicus [31] = experiment: Peripheral plasma levels in rats after oral administration of 100 mg/kg dose for 2 hr; assay type: functional, organism-based; set-up: dose 100 mg/kg; method in brief: as §2
Mus musculus [32] = experiment: Peripheral plasma levels in mice after oral administration of 50 mg/kg dose for 4 hr; assay type: functional, organism-based; set-up: dose 50 mg/kg; method in brief: as §1
Streptococcus pyogenes [33] = experiment: Antimicrobial activity against Streptococcus pyogenes C203; assay type: functional
Streptococcus pyogenes [34] = experiment: Activity against Streptococcus pyogenes C203 when administered orally; assay type: functional; settings: po
Method in brief: (§3)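 Mouse protection test: infected mice were dosed twice, at 1 and 5 h postinfection, either subcutaneously or orally. […] The result is expressed as ED50 in mg/kg × 2.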

Streptococcus pyogenes [35] = experiment: Activity against Streptococcus pyogenes C203 when administered sc; assay type: functional; method in brief: as §3

## CC[C@H]1OC(=O)C[C@@H](O)[C@H](C)[C@@H](O[C@@H]2O[C@H](C)[C@@H](O)[C@H](N(C)C)[C@H]2O)[C@@H](CCOc2cccc(Oc3ccccc3)c2)C[C@@H](C)C(=O)/C=C/C(C)=C/[C@@H]1CO[C@@H]1O[C@H](C)[C@@H](O)[C@@H](OC)[C@H]1OC
Haemophilus influenzae
  MIC: 16 µg/mL (≈ 17 µM)
Enterococcus faecium
  MIC: 0.5 µg/mL (≈ 0.531 µM)
Streptococcus pneumoniae [1]
  ED50: > 20 mg/kg
Streptococcus pyogenes [2]
  ED50: 35 mg/kg
Streptococcus pneumoniae [3]
  ED50: 46 mg/kg
[4]
  MIC: 0.5 µg/mL (≈ 0.531 µM)
Streptococcus pyogenes [5]
  ED50: > 10 mg/kg
Streptococcus pneumoniae [6]
  MIC: 0.25 µg/mL (≈ 0.265 µM)
Staphylococcus aureus
  MIC: 0.5 µg/mL (≈ 0.531 µM)
Streptococcus pyogenes [7]
  MIC: 0.25 µg/mL (≈ 0.265 µM)

## CC[C@H]1OC(=O)C[C@@H](O)[C@H](C)[C@@H](O[C@@H]2O[C@H](C)[C@@H](O[C@H]3C[C@@](C)(O)[C@@H](O)[C@H](C)O3)[C@H](N(C)C)[C@H]2O)[C@@H](CCCl)C[C@@H](C)C(=O)/C=C/C(C)=C/[C@@H]1CO[C@@H]1O[C@H](C)[C@@H](O)[C@@H](OC)[C@H]1OC
[8]
  MIC: 32 µg/mL (≈ 34.2 µM)
[9]
  MIC: 2 µg/mL (≈ 2.14 µM)
Mus musculus [10]
  Concentration: 10 µg/mL
[11]
  MIC: > 128 µg/mL
Haemophilus influenzae
  MIC: > 128 µg/mL
Eikenella corrodens
  MIC: 4 µg/mL (≈ 4.27 µM)
Collinsella aerofaciens
  MIC: 64 µg/mL (≈ 68.3 µM)
Chlamydia trachomatis
  MIC: 1 µg/mL (≈ 1.07 µM)
Enterococcus faecium
  MIC: > 128 µg/mL
Clostridioides difficile
  MIC: < 0.5 µg/mL
[12]
  MIC: 4 µg/mL (≈ 4.27 µM)
[13]
  MIC: 2 µg/mL (≈ 2.14 µM)
Mus musculus [14]
  Concentration: 0.9 µg/mL
Cutibacterium acnes
  MIC: > 128 µg/mL
Anaerococcus prevotii
  MIC: 8 µg/mL (≈ 8.54 µM)
Phocaeicola vulgatus
  MIC: 1 µg/mL (≈ 1.07 µM)
Mus musculus [15]
  Concentration: 0.5 µg/mL
Mus musculus [16]
  Concentration: 3 µg/mL
Clostridium perfringens
  MIC: < 0.5 µg/mL
Mus musculus [17]
  Concentration: 1.3 µg/mL
[18]
  MIC: 2 µg/mL (≈ 2.14 µM)
Bacteroides fragilis [19]
  MIC: 4 µg/mL (≈ 4.27 µM)
[4]
  MIC: 1 µg/mL (≈ 1.07 µM)
Streptococcus pyogenes [5]
  ED50: > 6.3 mg/kg
[20]
  MIC: 64 µg/mL (≈ 68.3 µM)
Fusobacterium
  MIC: 4 µg/mL (≈ 4.27 µM)
Clostridium septicum
  MIC: < 0.5 µg/mL
Streptococcus pneumoniae [6]
  MIC: 32 µg/mL (≈ 34.2 µM)
Mus musculus [21]
  Concentration: 0.4 µg/mL
Mus musculus [22]
  Concentration: 1.9 µg/mL
Staphylococcus aureus
  MIC: 1 µg/mL (≈ 1.07 µM)
Streptococcus pyogenes [7]
  MIC: 2 µg/mL (≈ 2.14 µM)
Mus musculus [23]
  Concentration: 8.8 µg/mL
Mus musculus [24]
  Concentration: 1.9 µg/mL
Bacteroides fragilis [25]
  MIC: 8 µg/mL (≈ 8.54 µM)
Bacteroides fragilis [26]
  MIC: 4 µg/mL (≈ 4.27 µM)

## CC[C@H]1OC(=O)C[C@@H](O)[C@H](C)[C@@H](O[C@@H]2O[C@H](C)[C@@H](O)[C@H](N(C)C)[C@H]2O)[C@@H](CCF)C[C@@H](C)C(=O)/C=C/C(C)=C/[C@@H]1CO[C@@H]1O[C@H](C)[C@@H](O)[C@@H](OC)[C@H]1OC
Rattus norvegicus [27]
  Concentration: 1.5 µg/mL
Haemophilus influenzae
  MIC: 16 µg/mL (≈ 20.6 µM)
Rattus norvegicus [28]
  Concentration: 0.5 µg/mL
Enterococcus faecium
  MIC: 8 µg/mL (≈ 10.3 µM)
Rattus norvegicus [29]
  Concentration: 0.1 µg/mL
Mus musculus [14]
  Concentration: 0.2 µg/mL
Mus musculus [15]
  Concentration: 0.4 µg/mL
Streptococcus pyogenes [2]
  ED50: 8 mg/kg
[4]
  MIC: 0.12 µg/mL (≈ 0.155 µM)
Streptococcus pyogenes [5]
  ED50: 5 mg/kg
Streptococcus pneumoniae [6]
  MIC: 2 µg/mL (≈ 2.58 µM)
Mus musculus [22]
  Concentration: < 0.1 µg/mL
Staphylococcus aureus
  MIC: 0.25 µg/mL (≈ 0.322 µM)
Rattus norvegicus [30]
  Concentration: 0.3 µg/mL
Streptococcus pyogenes [7]
  MIC: 0.25 µg/mL (≈ 0.322 µM)
Rattus norvegicus [31]
  Concentration: 1.9 µg/mL
Mus musculus [24]
  Concentration: < 0.1 µg/mL
Mus musculus [32]
  Concentration: 0.1 µg/mL

## CC[C@H]1OC(=O)C[C@@H](O)[C@H](C)[C@@H](O[C@@H]2O[C@H](C)[C@@H](O[C@H]3C[C@@](C)(O)[C@@H](O)[C@H](C)O3)[C@H](N(C)C)[C@H]2OC(C)=O)[C@@H](CCOc2ccccc2)C[C@@H](C)C(=O)/C=C/C(C)=C/[C@@H]1CO[C@@H]1O[C@H](C)[C@@H](O)[C@@H](OC)[C@H]1OC
Streptococcus pyogenes [33]
  MIC: 4 µg/mL (≈ 3.86 µM)
Streptococcus pyogenes [34]
  ED50: 76.5 mg/kg
Streptococcus pyogenes [35]
  ED50: > 10 mg/kg

## CC[C@H]1OC(=O)C[C@@H](O)[C@H](C)[C@@H](O[C@@H]2O[C@H](C)[C@@H](OC(C)=O)[C@H](N(C)C)[C@H]2OC(C)=O)[C@@H](CCOc2ccccc2)C[C@@H](C)C(=O)/C=C/C(C)=C/[C@@H]1CO[C@@H]1O[C@H](C)[C@@H](O)[C@@H](OC)[C@H]1OC
Streptococcus pyogenes [33]
  MIC: 0.5 µg/mL (≈ 0.535 µM)
Streptococcus pyogenes [34]
  ED50: 16 mg/kg
Streptococcus pyogenes [35]
  ED50: 2.9 mg/kg

— ChEMBL document CHEMBL1124186, “Synthesis and evaluation of tylosin-related macrolides modified at the aldehyde function: a new series of orally effective antibiotics” (1988)
